Assay results: the RNAGym collection of RNA variant scans (doi:10.1101/gad.245936.114)
Variants at the floor of the assay were thinned out.

B1: tRNA (parent)
chain: CUCUCGGUAGCCAAGUUGGUUUAAGGCGCAAGACUUUAAUUUAUCACUACGAAAUCUUGAGAUCGGGCGUUCGACUCGCCCCCGGGAGAUUUUUUCCUCGAGCAA

Variants of: B1
Experiment: nonsense suppression (GFP-seq) (ratio to wild type); higher = more function; SUP4oc tRNA, yeast GFP reporter sort-seq
In short: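 Sorted GFP/RFP bins of yeast were each Illumina-sequenced with a phred ≥30 cutoff; the cells held a genome-integrated ochre-suppressor tRNA variant from a library with ~3% random mutations, a galactose-driven GFP ochre reporter, and RFP. Culture was in raffinose/galactose medium containing 80 mg/L adenine. Nonsense suppression, termed GFPSEQ, is the median GFP/RFP of the bins weighted by each variant's estimated cell share per bin, relative to the unmutated parent tRNA, for variants reaching ≥100 reads and ≥30 cells.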

Going from G78C to U4C A24G, the nonsense suppression rises from 0.202 to 0.31.

First: A9C G85U
Second: A13C A30U G85A
The nonsense suppression of the first is lower: 0.04 for the first, 0.157 for the second.

Compared with C34U G69A A89C, C75U G85U is higher in nonsense suppression: no more than 0.026 for the first, 1.12 for the second.

First: A13U A23U
Second: U16A G18U A24C U58G
The nonsense suppression of the first is higher: 0.0855 for the first, no more than 0.026 for the second.

Compared with U20A A60U C79U, G26U G88C is lower in nonsense suppression: 0.212 for the first, no more than 0.026 for the second.

U2G U20A U63C U76C and G19U G25A A31G U35G C64G cannot be ordered by nonsense suppression: no more than 0.026 for the first, no more than 0.026 for the second.

U8C U35G U71A and G28C C34U cannot be ordered by nonsense suppression: no more than 0.026 for the first, no more than 0.026 for the second.

A14U G15C A60C C79U and C5U G10A A13G G73A C75A G86C cannot be ordered by nonsense suppression: no more than 0.026 for the first, no more than 0.026 for the second.

First: A24U G85U
Second: C1U U17C C81G
The nonsense suppression of the first is higher: 0.0597 for the first, no more than 0.026 for the second.

First: U4C C68U U76C
Second: C3U G32A G67U G69C
The nonsense suppression of the first is higher: 1.13 for the first, no more than 0.026 for the second.

Going from C5U A9G to C81U G84A, the nonsense suppression rises from 0.0324 to 0.0642.

Going from A13U U20A to U4C G86C, the nonsense suppression falls from 0.189 to 0.162.

Compared with U2A C3G C27G C29G A33U, A9U A31G is higher in nonsense suppression: no more than 0.026 for the first, 0.193 for the second.

Compared with C29U A33U, G26C U55C is higher in nonsense suppression: 0.0316 for the first, 0.0525 for the second.

A31C U76G and G10C C77U cannot be ordered by nonsense suppression: no more than 0.026 for the first, no more than 0.026 for the second.

C1U U17G and G59C G61C cannot be ordered by nonsense suppression: no more than 0.026 for the first, no more than 0.026 for the second.

G26A C29G A30G A33G and A60C G67A cannot be ordered by nonsense suppression: no more than 0.026 for the first, no more than 0.026 for the second.

First: G10A A54C
Second: U22A G65A
The nonsense suppression of the first is lower: 0.0309 for the first, 0.12 for the second.

First: C3U A60U
Second: G15C G19C
The nonsense suppression of the first is higher: 0.55 for the first, no more than 0.026 for the second.

Compared with G7A U17C A24G G32U U71C A87U, A13U G32C C56G C75U is higher in nonsense suppression: no more than 0.026 for the first, 0.912 for the second.

Compared with C12G U16C A23G, U4C G6U G28A is higher in nonsense suppression: 0.207 for the first, 0.427 for the second.

Compared with U21C G78U, G6A C29G A62C C75G is lower in nonsense suppression: 0.442 for the first, no more than 0.026 for the second.

U58C A89C and A14G A24C A31G C56G cannot be ordered by nonsense suppression: no more than 0.026 for the first, no more than 0.026 for the second.

First: C12U U17C
Second: C5U U8C G65A
The nonsense suppression of the first is higher: 0.212 for the first, no more than 0.026 for the second.

First: C34U C81A G88C
Second: A24C G28C
The nonsense suppression of the first is lower: no more than 0.026 for the first, 0.201 for the second.

Going from C12U A60U to C1A U71C C77G, the nonsense suppression falls from 0.723 to no more than 0.026.

First: G61A A89C
Second: U16C C68A G88U
The nonsense suppression of the first is higher: 0.0288 for the first, no more than 0.026 for the second.

Compared with C1A G86C, A30U G32U C56A U58G is higher in nonsense suppression: no more than 0.026 for the first, 1.11 for the second.

Compared with G19A C34A G59A G73U C82U, U4C A14U is higher in nonsense suppression: no more than 0.026 for the first, 0.0343 for the second.

First: A30G C64U
Second: U2C A89U
The nonsense suppression of the first is higher: 0.0605 for the first, no more than 0.026 for the second.

G26A U71G and A13C G18U G26A A31U cannot be ordered by nonsense suppression: no more than 0.026 for the first, no more than 0.026 for the second.

Compared with A9C C34G, U20G C56U is higher in nonsense suppression: no more than 0.026 for the first, 0.148 for the second.

Going from G28A G84A to A9U G86A, the nonsense suppression rises from no more than 0.026 to 0.0496.

C1U A9U A13C C64U and C1U U55G U58G cannot be ordered by nonsense suppression: no more than 0.026 for the first, no more than 0.026 for the second.

Compared with G67C C81A, A9U G73A is higher in nonsense suppression: no more than 0.026 for the first, 0.0814 for the second.

C1G A54G U63G U70G and G32A U76G cannot be ordered by nonsense suppression: no more than 0.026 for the first, no more than 0.026 for the second.

First: U8G G26A C56U C64G G66U G78U A89U
Second: U21A G78C
The nonsense suppression of the first is lower: no more than 0.026 for the first, 0.0372 for the second.

Going from A24C U63A to G10A A60U C68A, the nonsense suppression falls from 0.636 to no more than 0.026.

First: C12U A13G
Second: G18A A87G
The nonsense suppression of the first is higher: 0.153 for the first, 0.036 for the second.

C1A G19U U55A and U2G G10C G15U C29U A31U cannot be ordered by nonsense suppression: no more than 0.026 for the first, no more than 0.026 for the second.

Going from A9U G78A to C1G A14U C77U, the nonsense suppression falls from 0.0365 to no more than 0.026.

First: A13U C29U C81U
Second: U21G A30U
The nonsense suppression of the first is higher: 0.0757 for the first, no more than 0.026 for the second.

G84A G88U and G6C A14G A60C G65U C79G G86C cannot be ordered by nonsense suppression: no more than 0.026 for the first, no more than 0.026 for the second.

Compared with C29U A30G, A74G C81G is lower in nonsense suppression: 1.1 for the first, no more than 0.026 for the second.

Going from A13G A87G to C12G C68G G69U A89U, the nonsense suppression falls from 0.14 to 0.0702.

Going from A14G A33G G69C to A24G C75A, the nonsense suppression rises from no more than 0.026 to 0.24.

G7A C11U U35A A54C C64U C83G and C11G U16G U58A G61A G67C cannot be ordered by nonsense suppression: no more than 0.026 for the first, no more than 0.026 for the second.

Compared with A13C U17G C82U, A60U C68U is higher in nonsense suppression: 0.142 for the first, 1.1 for the second.

Compared with U21G U22C C82U, A9C G18A A31C A54C A62U G69C G88C is lower in nonsense suppression: 0.199 for the first, no more than 0.026 for the second.

A14C U21G A23C G69A U70A and G25U U63C C79A cannot be ordered by nonsense suppression: no more than 0.026 for the first, no more than 0.026 for the second.

First: U20C C77U
Second: A13U U71A
The nonsense suppression of the first is higher: 0.0349 for the first, no more than 0.026 for the second.

C12G C56G G65A A74U and A60U U71G cannot be ordered by nonsense suppression: no more than 0.026 for the first, no more than 0.026 for the second.

G6C U71A and A74C C81U cannot be ordered by nonsense suppression: no more than 0.026 for the first, no more than 0.026 for the second.

First: A9U A30G
Second: G15U A24G G86C
The nonsense suppression of the first is higher: 0.0995 for the first, no more than 0.026 for the second.

G32C C34G U35C and G26U C27G A30G U57G C64U G65C cannot be ordered by nonsense suppression: no more than 0.026 for the first, no more than 0.026 for the second.

First: C12U U63A
Second: A74C U76C G86A A89G
The nonsense suppression of the first is higher: 0.697 for the first, no more than 0.026 for the second.

A62C G67A and U16A U71G C75G cannot be ordered by nonsense suppression: no more than 0.026 for the first, no more than 0.026 for the second.

Compared with U2C G61C, G15U U16A G59C G66C U70A C82G is lower in nonsense suppression: 0.0279 for the first, no more than 0.026 for the second.

Going from C11A U58A G69A to C75A A87G, the nonsense suppression rises from no more than 0.026 to 0.839.

Going from G10C G26A G65A A87U to G61C C77G, the nonsense suppression rises from no more than 0.026 to 0.0296.

U4G U57G A60U and G10C U71A A74U A87C cannot be ordered by nonsense suppression: no more than 0.026 for the first, no more than 0.026 for the second.

A9U C81A and G15C A23G G66A cannot be ordered by nonsense suppression: no more than 0.026 for the first, no more than 0.026 for the second.

Going from C3G A74G to U22G A30G, the nonsense suppression rises from no more than 0.026 to 0.781.

C11U G66A and G15C G18U U76G A87G cannot be ordered by nonsense suppression: no more than 0.026 for the first, no more than 0.026 for the second.

U2C G26U U76A and G10A C72A C80A cannot be ordered by nonsense suppression: no more than 0.026 for the first, no more than 0.026 for the second.

First: A23G G59C
Second: U70A C83U
The nonsense suppression of the first is lower: no more than 0.026 for the first, 0.0439 for the second.

U4A C5G G59A and A33C U71G G86A cannot be ordered by nonsense suppression: no more than 0.026 for the first, no more than 0.026 for the second.

Going from U63A U76C to U20G G25A G78A, the nonsense suppression falls from 0.748 to no more than 0.026.

Compared with C5U A31G U71C, U17A C29U is higher in nonsense suppression: no more than 0.026 for the first, 1.15 for the second.

G28U U71G and U2A C34U cannot be ordered by nonsense suppression: no more than 0.026 for the first, no more than 0.026 for the second.

First: C5U G69A
Second: G28U G78U
The nonsense suppression of the first is lower: no more than 0.026 for the first, 0.0435 for the second.

Compared with G73A G85U, G28U C79U is lower in nonsense suppression: 0.285 for the first, no more than 0.026 for the second.

Going from C1U U63C to A24C U63G, the nonsense suppression rises from no more than 0.026 to 0.133.

Going from G59A G61A U71G G78U to U8G G88A, the nonsense suppression rises from no more than 0.026 to 0.228.

Going from A60G A74C to G69C A89G, the nonsense suppression falls from 0.0318 to no more than 0.026.

Compared with C82A A87U, G28C G85U is higher in nonsense suppression: no more than 0.026 for the first, 0.208 for the second.

Compared with U58A U70C G86C A89C, U22C A87G is higher in nonsense suppression: no more than 0.026 for the first, 0.724 for the second.

First: A24U G84A
Second: A54C G84U
The nonsense suppression of the first is higher: 0.0448 for the first, 0.0301 for the second.

First: G61U C82U
Second: A60G G66U
The nonsense suppression of the first is higher: 0.73 for the first, 0.0286 for the second.

First: G25U U63G
Second: U21A C83G G88U
The nonsense suppression of the first is higher: 0.0371 for the first, no more than 0.026 for the second.

Going from C5A A60G to A9U U35G G73A A74U, the nonsense suppression falls from 0.0265 to no more than 0.026.

Going from G61C A87U to G59U G88A, the nonsense suppression falls from 0.3 to no more than 0.026.

A13U G59U C80G and G6A G7U A54C cannot be ordered by nonsense suppression: no more than 0.026 for the first, no more than 0.026 for the second.

With A13U A24U the nonsense suppression was 0.863.
